3 molecules from ChEMBL document CHEMBL2311479, “Remarkable stabilization of antiparallel DNA triplexes by strong stacking effects of consecutively modified nucleobases containing thiocarbonyl groups” (Bioorg Med Chem Lett, 2013) can be followed below.

pKd: −log10 of the molar value. Active and inactive are the calls of the source. The rule behind the calls is not given here.

A short description of assay [1]: Binding affinity to HP duplex DNA 1 (unknown origin) containing c-Myc P2 promoter sequence incubated for 12 hrs at 37 degC in presence of 50 mM pH 7.2 HEPES buffer containing 10 mM MgCl2, 100 mM NaCl and 10% sucrose.
A short description of assay [2]: Binding affinity to fluorescently-labeled mismatched HP duplex DNA 5 (unknown origin) containing HIV2 nef gene assessed as formation of stable triplexes at 100 uM incubated for 12 hrs at 37 degC in presence of 50 mM pH 7.2 HEPES buffer containing 10 mM MgCl2, 100 mM NaCl and 10% sucrose by gel mobility shift assay. An outline of the steps:
(§1)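 Triplex formation by gel shift. Oligonucleotide at 100 µM was mixed with fluorescently labeled hairpin duplex at 40 nM in 50 mM HEPES (pH 7.2), 10 mM MgCl2, 100 mM NaCl and 10% sucrose for 12 h at 37 °C. Complexes were resolved on a 15% nondenaturing polyacrylamide gel.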

The nature of assay [3]: Binding affinity to fluorescently-labeled HP duplex DNA 2 (unknown origin) containing HIV2 nef gene assessed as formation of stable triplexes at 40 uM in presence of 40 uM RNA 1 (5'-CACCACCACCACC-3') by gel mobility shift assay.
Assay [4] in a line: Binding affinity to fluorescently-labeled HP duplex DNA 2 (unknown origin) containing HIV2 nef gene assessed as formation of stable triplexes at 40 uM by gel mobility shift assay.
A short description of assay [5]: Binding affinity to fluorescently-labeled mismatched HP duplex DNA 4 (unknown origin) containing HIV2 nef gene assessed as formation of stable triplexes at 100 uM incubated for 12 hrs at 37 degC in presence of 50 mM pH 7.2 HEPES buffer containing 10 mM MgCl2, 100 mM NaCl and 10% sucrose by gel mobility shift assay. An outline of the steps:
as §1

A short description of assay [6]: Binding affinity to fluorescently-labeled mismatched HP duplex DNA 8 (unknown origin) containing HIV2 nef gene assessed as formation of stable triplexes at 100 uM incubated for 12 hrs at 37 degC in presence of 50 mM pH 7.2 HEPES buffer containing 10 mM MgCl2, 100 mM NaCl and 10% sucrose by gel mobility shift assay. A digest of the protocol:
as §1

A short description of assay [7]: Binding affinity to HP duplex DNA 2 (unknown origin) containing HIV2 nef gene sequence incubated for 12 hrs at 37 degC in presence of 50 mM pH 7.2 HEPES buffer containing 10 mM MgCl2, 100 mM KCl and 10% sucrose.
The nature of assay [8]: Binding affinity to fluorescently-labeled mismatched HP duplex DNA 7 (unknown origin) containing HIV2 nef gene assessed as formation of stable triplexes at 100 uM incubated for 12 hrs at 37 degC in presence of 50 mM pH 7.2 HEPES buffer containing 10 mM MgCl2, 100 mM NaCl and 10% sucrose by gel mobility shift assay. A digest of the protocol: as §1
Assay [9] in a line: Binding affinity to fluorescently-labeled HP duplex DNA 2 (unknown origin) containing HIV2 nef gene assessed as formation of stable triplexes at 100 uM incubated for 12 hrs at 37 degC in presence of 50 mM pH 7.2 HEPES buffer containing 10 mM MgCl2, 100 mM NaCl and 10% sucrose by gel mobility shift assay. An outline of the steps: as §1
Assay [10] can be described thus: Binding affinity to HP duplex DNA 2 (unknown origin) containing HIV2 nef gene sequence incubated for 12 hrs at 37 degC in presence of 50 mM pH 7.2 HEPES buffer containing 10 mM MgCl2, 100 mM NaCl and 10% sucrose. A digest of the protocol: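 Oligonucleotide binding to a 5'-FAM-labeled hairpin duplex bearing the HIV2 nef sequence. Incubation was 12 h at 37 °C in 50 mM HEPES (pH 7.2) with 10 mM MgCl2, 100 mM NaCl and 10% sucrose. Kd reported in µM.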

Assay [11] can be described thus: Binding affinity to fluorescently-labeled mismatched HP duplex DNA 3 (unknown origin) containing HIV2 nef gene assessed as formation of stable triplexes at 100 uM incubated for 12 hrs at 37 degC in presence of 50 mM pH 7.2 HEPES buffer containing 10 mM MgCl2, 100 mM NaCl and 10% sucrose by gel mobility shift assay. An outline of the steps: as §1
Assay [12] in a line: Binding affinity to fluorescently-labeled mismatched HP duplex DNA 6 (unknown origin) containing HIV2 nef gene assessed as formation of stable triplexes at 100 uM incubated for 12 hrs at 37 degC in presence of 50 mM pH 7.2 HEPES buffer containing 10 mM MgCl2, 100 mM NaCl and 10% sucrose by gel mobility shift assay. A digest of the protocol:
as §1

Broadly, the pKd is the negative decadic logarithm of the Kd, by convention in mol/L. For the molecule `Cc1cn([C@H]2C[C@H](OP(=O)(O)OC[C@H]3O[C@@H](n4cnc5c(=S)[nH]c(N)nc54)C[C@@H]3OP(=O)(O)OC[C@H]3O[C@@H](n4cnc5c(=S)[nH]c(N)nc54)C[C@@H]3OP(=O)(O)OC[C@H]3O[C@@H](n4cnc5c(=S)[nH]c(N)nc54)C[C@@H]3OP(=O)(O)OC[C@H]3O[C@@H](n4cc(C)c(=S)[nH]c4=O)C[C@@H]3OP(=O)(O)OC[C@H]3O[C@@H](n4cnc5c(=S)[nH]c(N)nc54)C[C@@H]3OP(=O)(O)OC[C@H]3O[C@@H](n4cnc5c(=S)[nH]c(N)nc54)C[C@@H]3OP(=O)(O)OC[C@H]3O[C@@H](n4cnc5c(=S)[nH]c(N)nc54)C[C@@H]3OP(=O)(O)OC[C@H]3O[C@@H](n4cc(C)c(=S)[nH]c4=O)C[C@@H]3OP(=O)(O)OC[C@H]3O[C@@H](n4cnc5c(=S)[nH]c(N)nc54)C[C@@H]3OP(=O)(O)OC[C@H]3O[C@@H](n4cnc5c(=O)[nH]c(N)nc54)[C@H](O)[C@@H]3O)[C@@H](CO)O2)c(=O)[nH]c1=S`, the pKd in assay [1] was 6.17.
The same measure, in the same setting: in the case of `Cc1cn([C@H]2C[C@H](OP(=O)(O)OC[C@H]3O[C@@H](n4cnc5c(=S)[nH]c(N)nc54)C[C@@H]3OP(=O)(O)OC[C@H]3O[C@@H](n4cnc5c(=S)[nH]c(N)nc54)C[C@@H]3OP(=O)(O)OC[C@H]3O[C@@H](n4cnc5c(=S)[nH]c(N)nc54)C[C@@H]3OP(=O)(O)OC[C@H]3O[C@@H](n4cc(C)c(=O)[nH]c4=O)C[C@@H]3OP(=O)(O)OC[C@H]3O[C@@H](n4cnc5c(=S)[nH]c(N)nc54)C[C@@H]3OP(=O)(O)OC[C@H]3O[C@@H](n4cnc5c(=S)[nH]c(N)nc54)C[C@@H]3OP(=O)(O)OC[C@H]3O[C@@H](n4cnc5c(=S)[nH]c(N)nc54)C[C@@H]3OP(=O)(O)OC[C@H]3O[C@@H](n4cc(C)c(=O)[nH]c4=O)C[C@@H]3OP(=O)(O)OC[C@H]3O[C@@H](n4cnc5c(=S)[nH]c(N)nc54)C[C@@H]3OP(=O)(O)OC[C@H]3O[C@@H](n4cnc5c(=O)[nH]c(N)nc54)[C@H](O)[C@@H]3O)[C@@H](CO)O2)c(=O)[nH]c1=O` it was 5.14.
With `Cc1cn([C@H]2C[C@H](OP(=O)(O)OC[C@H]3O[C@@H](n4cnc5c(=O)[nH]c(N)nc54)[C@H](O)[C@@H]3O)[C@@H](COP(=O)(O)O[C@H]3C[C@H](n4cnc5c(=S)[nH]c(N)nc54)O[C@@H]3COP(=O)(O)O[C@H]3C[C@H](n4cnc5c(=S)[nH]c(N)nc54)O[C@@H]3COP(=O)(O)O[C@H]3C[C@H](n4cc(C)c(=S)[nH]c4=O)O[C@@H]3COP(=O)(O)O[C@H]3C[C@H](n4cnc5c(=S)[nH]c(N)nc54)O[C@@H]3COP(=O)(O)O[C@H]3C[C@H](n4cnc5c(=S)[nH]c(N)nc54)O[C@@H]3COP(=O)(O)O[C@H]3C[C@H](n4cc(C)c(=S)[nH]c4=O)O[C@@H]3COP(=O)(O)O[C@H]3C[C@H](n4cnc5c(=S)[nH]c(N)nc54)O[C@@H]3COP(=O)(O)O[C@H]3C[C@H](n4cnc5c(=S)[nH]c(N)nc54)O[C@@H]3COP(=O)(O)O[C@H]3C[C@H](n4cc(C)c(=S)[nH]c4=O)O[C@@H]3COP(=O)(O)O[C@H]3C[C@H](n4cnc5c(=S)[nH]c(N)nc54)O[C@@H]3COP(=O)(O)O[C@H]3C[C@H](n4cnc5c(=S)[nH]c(N)nc54)O[C@@H]3CO)O2)c(=O)[nH]c1=O`, the result in assay [2], in assay [5], in assay [8], in assay [11] and in assay [12] was inactive. Further, the outcome in assay [3], in assay [4] and in assay [9] was Active. The figures for the pKd in assay [6], in [7] and in assay [10] were less than 4.00, 6.70 and 6.40, respectively.
